Experimental data taken from PubChem BioAssay.
Inconclusive results are not listed.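 The calls were made as follows, unless noted: active = viability increase at or above a cutoff of the median across tested compounds plus 3 SD (cut at about 8.5% in these data, passing the limit was not always enough); inconclusive = some gains above the cutoff, reason not given; inactive = the rest.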

Experiments:
[1] = OD615 S. cerevisiae growth inhibition, permissive medium, pilot counter-assay, permissive growth control for S. cerevisiae lifespan shortening project (AID 705;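 active = growth inhibition above 25% in both replicates, a cutoff set 3 SD above the mean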); conditions: OD615, 24 h, at 10 µM, stronger effect = higher value
Procedure, shortened: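 assay system = Saccharomyces cerevisiae strain carrying genetically modified DeaD replicative-lifespan system | technique = absorbance (optical density) at 615 nm | buffer or medium = permissive raffinose/galactose medium | timing = cells pre-grown 4 h, then 24 h compound exposure, 30 °C humidified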

[2] = Restrictive medium S. cerevisiae growth inhibition, OD615, pilot screen of yeast lifespan reduction project, restrictive growth control (AID 706;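 active = growth inhibition above a set limit, 3 SD over mean compound inhibition, in both replicates, cut at about 43% in these data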;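 also: modified DeaD lifespan yeast strain shifted to restrictive glucose medium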); conditions: OD615, 48 h, at 10 µM, stronger effect = higher value
Procedure, shortened: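 System: modified S. cerevisiae. Buffer or medium: CSMM-D glucose medium. Incubation: 4 h pre-growth plus 48 h compound exposure, 30 °C. Detection: absorbance (optical density) measured at 615 nm.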

[3] = viability gain of MRP-1-high H69AR cells under doxorubicin, pilot screen, MRP-1 activator project, CellTiter-Glo, duplicate (AID 807); conditions: H69AR viability with doxorubicin, CellTiter-Glo luminescence; at 10 µM; stronger effect = higher value;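 also: compound pretreatment 18-22 h then 72 h combined with doxorubicin; 0% = doxorubicin alone and 100% = vehicle without doxorubicin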
[4] = growth suppression of beta-catenin knockout HCT116, pilot screen, human colon tumor cells (AID 823;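 active = cell viability at or below a set limit in both duplicate runs, the limit being the all-compound median minus 4 SD, cut at about 23% in these data, passing the limit was not always enough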;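 also: 0% = wells killed by 20 µM Hyamine and 100% = untreated DMSO cell wells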); conditions: CellTiter-Glo, 60 h, at 10 µM, stronger effect = lower value
[5] = growth suppression of PTEN-deleted HCT116, pilot screen, cell-based, HCT116 clonal line, CellTiter-Glo (AID 824;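 active = viability at or below 27.92% in each of two runs, the all-compound median minus 4 SD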;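 also: 0% = 20 µM Hyamine control and 100% = vehicle cell control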); conditions: 60 h, at 10 µM, stronger effect = lower value
[6] = inhibitors of the yeast RAM network, pilot screen, dse1pr::URA3 reporter, 5-FOA selection (AID 869;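 active = inhibition over a set limit, the all-compound mean plus 3 SD, in both replicate runs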;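 also: 0% = DMSO wells with no growth and 100% = 10 µM 1-NA-PP1 with full growth; RAM network block rescues cells from 5-FOA so hits raise OD615 growth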); conditions: S. cerevisiae dse1pr::URA3 5-FOA growth, OD615, 2 d, at 10 µM, stronger effect = higher value
[7] = RAM signaling pathway blockade in yeast – S. cerevisiae, Pdr1DBD-CYC8 efflux-inhibited sensitized strain, primary screen (AID 1298;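 active = RAM network inhibition above 8.4% in each of two replicates, 3 SD over the compound average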;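 also: 0% = DMSO untreated cells without growth and 100% = 10 µM 1-NA-PP1 full growth; higher means more yeast growth rescued from 5-FOA killing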); conditions: S. cerevisiae cbk1-as DSE1-URA3 strain, 5-FOA growth OD615, 2 d; at 50 µM; stronger effect = higher value

CC1(C)C(c2ccccc2)=NC(c2cccnc2)=[N+]1[O-]
inactive: growth inhibition [1] -4.62% | growth inhibition [2] -3.12% | viability increase [3] 1.13% | viability [4] 98.7% | viability [5] 89.4% | inhibition [6] -0.02% | RAM network inhibition [7] -0.36%

c1ccc2c(CN3CCCCCCC3)c[nH]c2c1
inactive: growth inhibition [1] -9.45% | growth inhibition [2] 0.115% | viability increase [3] -6.65% | viability [4] 62.3% | viability [5] 67.8% | inhibition [6] 0.485% | RAM network inhibition [7] 5.27%

Cc1nc2cc(C(F)(F)F)ccc2n1C1CCN(Cc2nnnn2Cc2cccs2)CC1
inactive: growth inhibition [1] -11.3% | growth inhibition [2] -18.3% | viability increase [3] -6.21% | viability [4] 76.1% | viability [5] 67.6% | inhibition [6] 1.01% | RAM network inhibition [7] -0.01%

Cc1ccc2occ(CN3CC4CC(C3)c3cccc(=O)n3C4)c(=O)c2c1 (configuration not stated)
inactive: growth inhibition [1] -16.2% | growth inhibition [2] -17.7% | viability increase [3] -2.72% | viability [4] 98.5% | viability [5] 90.8% | inhibition [6] 1.96% | RAM network inhibition [7] 1.61%

Cn1cc(C(=O)c2ccccc2)c2ccccc21
inactive: growth inhibition [1] -1.98% | growth inhibition [2] 0.835% | viability increase [3] -1.92% | viability [4] 80.8% | viability [5] 87.1% | inhibition [6] 0.46% | RAM network inhibition [7] -3.38%

CN(C)C(=O)Oc1ccc(-c2nnco2)cc1
inactive: growth inhibition [1] 0.38% | growth inhibition [2] -1.25% | viability increase [3] 1.79% | viability [4] 104% | viability [5] 99.7% | inhibition [6] 1.48% | RAM network inhibition [7] 0.73%
